NS3 helicase inh: inhibitors of Hepatitis C virus NS3 helicase; inhibition, % at 10.9 µM; NS3 helicase DNA unwinding, Cy5 molecular beacon fluorescence; 0.56% of 290,000 active;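 active = inhibition above the mean of all tested compounds plus 3 SD, set per campaign, cut at about 35% in these data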;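 note: 0% = DMSO wells and 100% = thioflavine S control wells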
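Control set: DMSO versus 110 µM thioflavine S; Material: NS3 helicase fragment of HCV; Measured by: Cy5 fluorescence at 0 and 60 min, beacon hairpin quenching; Read-out basis: percent inhibition from t60/t0 fluorescence ratio; Times: reaction time 60 min, 25 °C; Repeats: single replicate; Compound dosing: single dose, 10.9 µM nominal final, DMSO 0.8% final.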
FID counter: counter-screen for HCV NS3 helicase inhibitors: DNA intercalator displacement | AID 1845 | DNA fluorescent intercalator displacement, fluorescence | inhibition, % at 7.9 µM | 0.17% of 290,000 active; in the data active = inhibition above about 37%;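 note: 0% = vehicle and 100% = reference compound; higher means more ethidium bromide displaced from hairpin DNA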
SUMO HTRF inh: inhibitors of human SUMOylation (UBC9). inhibition, % at 35 µM. P63279. AID 2006. 0.36% of 290,000 active. HTRF SUMOylation assay, SAE1/SAE2 + UBC9, in vitro; in the data active = inhibition above about 50%, passing the limit was not always enough
Target sequence (P63279 whole entry, looked up): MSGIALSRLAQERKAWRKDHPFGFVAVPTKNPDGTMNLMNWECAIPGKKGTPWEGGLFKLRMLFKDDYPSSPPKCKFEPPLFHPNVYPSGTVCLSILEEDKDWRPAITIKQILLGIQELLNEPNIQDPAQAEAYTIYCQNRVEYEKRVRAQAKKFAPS
VIM-2 inhibitor: inhibitors of Pseudomonas aeruginosa VIM-2 metallo-beta-lactamase. AID 1527. purified VIM-2, nitrocefin hydrolysis, epi-absorbance fluorescence. inhibition, % at 5.6 µM. 0.89% of 290,000 active;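 active = inhibition above the mean of all tested compounds plus 3 SD, cutoff set per screening run, cut at about 7.5% in these data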;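 note: red hydrolysis product quenches plate fluorescence so inhibitors raise well fluorescence; 0% = enzyme with DMSO and 100% = DMSO without enzyme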
IMP-1 inhibitor: blocks Pseudomonas aeruginosa IMP-1 metallo-beta-lactamase; purified IMP-1, nitrocefin hydrolysis, epi-absorbance fluorescence; inhibition, % at 5.6 µM; 0.45% of 290,000 active; AID 1556;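 active = inhibition above the mean plus 3 SD of all compounds in the same screening run, cut at about 4.5% in these data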;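 note: 0% = IMP-1 with DMSO and 100% = DMSO wells lacking enzyme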
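Assay system: purified IMP-1; Quantity: IMP-1 0.2 nM before substrate addition; Medium: HEPES buffer pH 7.1 with ZnSO4 and Brij 35; Incubation: 15 min enzyme–compound preincubation, then 25 min nitrocefin reaction, 25 °C; Signal: fluorescence quenching readout, ex 480/em 530 nm; Controls: DMSO with and without IMP-1; Repeats: singlicate testing.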
An asterisk follows results filed as active; . = no result given. Sampled rows, rich in hits. Any-hit rate of the full collection: about 2.1%.

SMILES | NS3 helicase inh | FID counter | SUMO HTRF inh | VIM-2 inhibitor | IMP-1 inhibitor
COc1ccccc1OCCCC(=O)Nc1nnc(C2CCCO2)s1 (stereo not given) | -1 | -28 | -9 | -2 | -3
COC(OC)C1(C)C(C#N)=C(N)Oc2c1c(=O)oc1ccccc21 (stereo not given) | -15 | -8 | 11 | -1 | -2
NNC(=O)c1nc[nH]c1C(=O)Nc1ccccn1 | -1 | -3 | -10 | -3 | 7.6*
Cc1cccc(-n2cnc(C(=O)O)c2)n1 | -5 | 10 | 4 | 9.7* | -1
CCOC(=O)c1c(C)[nH]c(C(=O)COC(=O)CNC(=O)c2ccc(Br)cc2)c1C | -11 | -2 | -14 | 2 | -2
O=c1oc2c(CN3CCOCC3)c(O)ccc2c2c1CCCC2 | 14 | -1 | 45 | 3 | 2
Cc1cccc(-n2cnc(C(=O)N3CCN(C)CC3)c2)n1 | 1 | 2 | 22 | -1 | -3
CN(C)CCNC(NC(=O)c1cccs1)C(Cl)(Cl)Cl (stereo not given) | 23 | -4 | -4 | -2 | -2
Fc1ccccc1-c1nnc2ccc3ccccc3n12 | -5 | -7 | 0 | -2 | 4.8*
O=C1CSC(=S)N1c1cccc(O)c1 | 13 | 0 | -18 | 3 | 2
CCOC(=O)c1c(-c2ccc(OC)cc2)csc1/N=C/C1=C(O)CCCC1=O | 22 | -19 | -2 | 0 | 2
O=c1cc(CN2CCN(Cc3ccccc3)CC2)c2cc3c(cc2o1)CCC3 | -3 | 4 | 4 | 7.7* | 1
CC(C)[C@H](NC(=O)c1c(F)cccc1F)C(=O)Nc1cccc(Br)c1 | 1 | -16 | 8 | -2 | -4
CCC(=O)N1CCc2cc(S(=O)(=O)NCCC(=O)N3CCN(c4cccc(C)c4)C(C)C3)ccc21 (stereo not given) | 9 | -58 | 2 | 0 | -1
COc1ccc(-c2nc3scc(-c4ccc(OC)c(OC)c4)c3c(=O)o2)cc1 | 5 | -3 | 26 | 0 | 5.0*
COCCNC(=O)c1c(N)n(CCCn2ccnc2)c2nc3ccccc3nc12 | 33 | 10 | 87* | 7 | -1
O=C(NC(=S)NCCC1=CCCCC1)c1ccccc1Br | 10 | -25 | -6 | 25* | -2
O=c1/c(=C/c2ccco2)sc2nc(-c3ccccc3Br)nn12 | 20 | -6 | 2 | 1 | 5.2*
Cc1c(O)c(CN2CCCC2)cc2c1oc(=O)c1ccccc12 | -5 | 4 | -1 | 9.0* | 0
CNC(=O)c1c(O)c2cccc3c2n(c1=O)CCC3 | 8 | -15 | 5 | 9.5* | -3
CCOC(=O)c1cc2c(=O)n3ccccc3nc2n(CCOC)c1=NC(=O)c1ccncc1 | 24 | -16 | 24 | 13* | -3
CC[n+]1c(/C=C/C=C/N(C(C)=O)c2ccccc2)sc2cc(OC)ccc21 | 13 | -19 | -6 | -4 | -3
CCOCCCNC(=O)c1ccc(/C=C2\Oc3ccccc3N(C)C2=O)cc1 | -21 | -26 | 21 | 7.7* | 0
C/C(=N\NC(=O)c1ccccc1)c1ccc(-n2ccnc2)cc1 | 8 | -5 | 1 | 0 | -2
Cc1ccc(/C=C/C(=O)Nc2nnc(SCc3ccc(C#N)cc3)s2)o1 | 5 | 0 | 35 | -2 | -1
SMILES | NS3 helicase inh | FID counter | SUMO HTRF inh | VIM-2 inhibitor | IMP-1 inhibitor
COc1cc(CNc2ccc(N3CCCCC3)cc2)ccc1OCC(=O)NC(C)(C)C | -2 | -12 | 4 | 1 | -32
CC1CCC(NC(=O)Cn2c(=O)oc3cc(S(=O)(=O)N4CCCC4)ccc32)CC1 (stereo not given) | 8 | -28 | 8 | -4 | 4.9*
CCOc1ccc(/C=C2\SC(=O)N(c3ccc(O)cc3)C2=O)cc1OC | 3 | -3 | -4 | -2 | -4
CCN1CCN(c2cc(C)c3cc(NC(=S)N4CCN(c5ccccc5)CC4)ccc3n2)CC1 | -60 | 21 | 24 | -3 | -2
COC(=O)c1ccc(NC(=O)Cn2nc(C(=O)Nc3ccc(C)cc3)ccc2=O)cc1 | 23 | -22 | 30 | 0 | 11*
O=C(O)C1=C(C(=O)Nc2cc(C(F)(F)F)ccc2Cl)CCCC1 | -3 | -4 | 8 | 4 | 9.9*
CC1CCCCN1CCNC(=O)c1cc2c(-c3ccccc3F)nn(C)c2s1 (stereo not given) | -25 | 10 | 21 | 8.9* | -3
CCOc1ccccc1NC(=O)NC(C)c1ccncc1 (stereo not given) | -9 | -2 | 7 | -4 | -2
COc1ccc(/C=N/Nc2nc(-c3cccnc3)nc3ccccc23)c(OC)c1 | -12 | -8 | 28 | -4 | -2
COc1ccccc1Oc1coc2cc(O)ccc2c1=O | 4 | -3 | 30 | -1 | -2
CCCCCCc1nc2ccccc2c(=O)n1NC(=O)c1c(O)c2cccc3c2n(c1=O)CC3 | 0 | 1 | . | -2 | -3
O=C(c1cc(F)ccc1F)C1CCCN(C(=O)c2ccc3nccnc3c2)C1 (stereo not given) | 8 | -28 | 9 | -2 | -3
Fc1ccc(-c2cc(C(F)(F)F)nc(-n3cncn3)n2)cc1 | 11 | -12 | 0 | 9.7* | -3
O=C(O)/C=C/c1cn(-c2ccccc2)nc1-c1cc2ccccc2o1 | 0 | -12 | 51* | 0 | -2
COc1ccc(N(CC(=O)O)S(=O)(=O)c2ccc(C)cc2)cc1Cl | 1 | -20 | 14 | 11* | -1
CN(C)CCCNC(=O)/C(=C\c1ccc(-c2cccc([N+](=O)[O-])c2)o1)NC(=O)c1ccccc1 | -52 | 44* | -4 | 3 | -3
COc1ccc(S(=O)(=O)C(C#N)c2nc3ccccc3nc2N2CCC(C)CC2)cc1 (stereo not given) | . | . | 64 | . | .
CCN(CC(=O)Nc1ccc(NC(C)=O)cc1)CC(=O)Nc1ccc(Cl)c(Cl)c1 | -3 | 6 | 30 | 0 | 5.9*
O=C1CSC(=S)N1c1cccc(F)c1 | 1 | -5 | 8 | 2 | 4.9*
COc1ccc2nc3ccccc3nc2c1NC(=O)c1ccc(Cl)cc1Cl | -4 | 6 | -2 | -2 | -1
COC(=O)c1ccc(CSc2ccc3nnc(-c4cccc(F)c4)n3n2)o1 | 4 | -11 | -10 | 8.4* | -3
CCOC(=O)NNc1ccc2nonc2c1[N+](=O)[O-] | 1 | 0 | 77* | -3 | -3
Cc1ccc(CNc2nc(C)c(C(=O)N(C)C)s2)cc1 | -1 | -12 | 6 | -2 | -1
Cc1c(CC(=O)O)c(=O)oc2c(C)c3occ(-c4ccc(Br)cc4)c3cc12 | 31 | -10 | 10 | 8.9* | -2
OCCN1CCN(c2nc(-c3ccccc3O)nc3ccccc23)CC1 | -34 | 26 | 19 | 11* | -2
COc1ccccc1NC(=O)NC1(C(=O)N2CCN(C)CC2)CCCCC1 | -4 | 1 | -8 | -1 | -3
Cc1c(Cc2ccccc2)c(=O)oc2c(C)c(OCC(=O)N3CCC(C(=O)O)CC3)ccc12 | 1 | -26 | 21 | 0 | -3
COc1ccc(C(=O)Nc2ccccc2-c2ccccc2)cc1Cl | 24 | -1 | -8 | -1 | 5.2*
COC(=O)c1ccc(S(=O)(=O)NC(C)(C)C)n1C | -5 | -1 | -6 | -2 | -4

Bioassay records as filed in PubChem.
